This note sets out measurements from PubChem BioAssay.

Experiment [1] in a line: inhibitors of TNFa-induced NFkB p65 translocation, primary screen, imaging, HUVEC, MLSMR starter and 10KST1 sets (AID 438;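 active = inhibition above 20% together with a positive visual image hit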;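 note: compound added about 3h40 before a 20 min TNFalpha stimulation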;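 for inhibition: signal is the nuclear over cytoplasmic p65 intensity ratio per well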). The following applies: HUVEC TNFa-induced p65 nuclear translocation; cell count: measured here: nuclei count (cytotoxicity indicator), at 2.08 µM; inhibition: at 2 µM, stronger effect = higher value, 0% TNFa-plus-vehicle, 100% no-TNFa wells.
Experiment [2] can be described thus: inhibitors of mutant huntingtin aggregation, primary screen, imaging, exon1htt(103Q)mCFP cells, high-content imaging (AID 483;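 active = visual image review flags a hit and inhibition of aggregation exceeds 20%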;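 note: compound exposure lasted 3 days before fixation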;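 for nuclei count: percent of the per-plate median nuclei count of sample wells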). The following applies: exon1htt(103Q)mCFP cell line, aggregate imaging, at 2 µM; inhibition of aggregation: stronger effect = higher value; nuclei count: measured here: cell count, toxicity.
The nature of experiment [3]: inhibitors of E-selectin induction by TNFa, primary screen, imaging, HUVEC, immunofluorescence, MLSMR starter and 10KST1 sets (AID 487;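 active = visually confirmed hit in the image check and inhibition above 20%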;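 for inhibition: signal is fraction of cell area covered by stained E-selectin grains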;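 for nuclei count: 100% = median nuclei count of all wells on the same plate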). Particulars: HUVEC TNFalpha-induced E-selectin immunofluorescence imaging, at 2 µM; inhibition: stronger effect = higher value; nuclei count: measured here: cell number, toxicity.
Experiment [4] addresses Voltage-gated potassium channel subunit beta-2 (Rattus norvegicus) (UniProt P62483). Description: KvBeta enzyme negative modulators, primary screen, biochemical, NADPH fluorescence (AID 622;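 active = fluorescence slope higher than the sample average by over 3 SD, cut at about -0.22 in these data, passing the limit was not always enough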;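 note: slope of raw intensity against log time taken from 70 to 1610 s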). Particulars: recombinant KvBeta, 4-cyanobenzaldehyde reduction, at 10 µM, stronger effect = higher value.
Experiment [5] has the same target. The experiment can be described thus: KvBeta positive modulators, primary screen, biochemical, NADPH fluorescence (AID 623;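 active = NADPH fluorescence slope more negative than the mean of all samples by about 3 SD, 99.7% confidence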;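 note: fluorescence intensity change per second fitted from 20 to 320 s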). The following applies: Recombinant KvBeta, NADPH fluorescence decrease slope, 10 min; at 10 µM; stronger effect = lower value.
In experiment [6] the target is Alpha-2C adrenergic receptor (Homo sapiens) (UniProt P18825). Description: modulators of alpha2C/GIRK thallium flux, primary screen, cell-based, HEK293 alpha2C/GIRK1/2 (AID 624;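 active = fluorescence slope after compound addition differing from the mean of all screened samples at 99.7% confidence, in either direction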;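 note: slope of fluorescence ratio to pre-addition baseline per second over 15 to 24 s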). Particulars: thallium flux BTC fluorescence, at 10 µM, actives lie on both sides.
Alpha-2C adrenergic receptor (Homo sapiens), sequence (P18825 whole entry, looked up): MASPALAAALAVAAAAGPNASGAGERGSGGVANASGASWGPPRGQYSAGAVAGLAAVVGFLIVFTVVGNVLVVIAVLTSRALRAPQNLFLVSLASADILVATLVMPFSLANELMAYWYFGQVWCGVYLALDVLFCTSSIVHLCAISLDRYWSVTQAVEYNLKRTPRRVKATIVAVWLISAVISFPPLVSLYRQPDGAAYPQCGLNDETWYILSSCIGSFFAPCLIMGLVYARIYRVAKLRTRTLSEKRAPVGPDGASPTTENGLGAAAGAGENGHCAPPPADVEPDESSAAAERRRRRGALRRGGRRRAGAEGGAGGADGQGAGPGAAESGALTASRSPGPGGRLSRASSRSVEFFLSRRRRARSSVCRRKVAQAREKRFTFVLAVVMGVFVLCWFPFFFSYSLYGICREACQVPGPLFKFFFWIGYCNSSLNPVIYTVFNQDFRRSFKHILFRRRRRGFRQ
The nature of experiment [7]: inhibitors of larval lipid processing in zebrafish, primary screen, whole organism, PED6 fluorescence, gall bladder and intestine (AID 686;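 active = a full or partial loss of lipid-probe fluorescence in the fish gall bladder, intestine or both, judged by eye; inactive = no fluorescence loss, or compound toxic to the fish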;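 note: larvae 5 to 7 days old with five fish per well; signal comes from phospholipase A2 cleavage of quenched PED6 carried via bile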). Particulars: Zebrafish larvae PED6 lipid processing, fluorescence scoring; screened at 20 µM (by protocol). The gist of the method:
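Incubation: overnight exposure of larvae to compound plus PED6 / Test system: live zebrafish larvae aged 5-7 days, whole organism / Amount: 5 larvae per well / Read-out basis: visual per-well fluorescence inhibition score / Signal: visual fluorescence microscopy scoring of gall bladder, gut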

Experiment [8] is described as follows: inhibitors of Sendai virus-induced IRF3 signaling, primary screen, TLR/RLR signaling modifier project, cell-based, Sendai virus stimulus, luciferase, 10K MLSCN set (AID 602276).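 Note: firefly luciferase from ISG56 promoter only with Renilla not read in this screen; 0% = Sendai virus plus DMSO and 100% = medium plus DMSO without virus.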 The following applies: HEK293 RL24 IRF3 luciferase reporter, at 10 µM, stronger effect = higher value.
The nature of experiment [9]: inhibitors of poly I:C-induced TLR3 signaling, primary screen, cell-based, poly I:C stimulus, luciferase, 10K MLSCN set (AID 602277;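 active = inhibition of the reporter signal at or above 50%; inactive = inhibition below 50%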). The following applies: HEK293-TLR3 RL24 IRF3 luciferase reporter, at 10 µM, stronger effect = higher value. On the technique in general: Reporter assays use an easily measured gene product as a stand-in for the process of interest.

Activity calls are given as the source filed them.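 Rule for the calls, unless noted: active = inhibition at or above 50% at 10 µM; inactive = inhibition below 50%.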

Voltage-gated potassium channel subunit beta-2 (Rattus norvegicus), sequence (P62483 whole entry, looked up): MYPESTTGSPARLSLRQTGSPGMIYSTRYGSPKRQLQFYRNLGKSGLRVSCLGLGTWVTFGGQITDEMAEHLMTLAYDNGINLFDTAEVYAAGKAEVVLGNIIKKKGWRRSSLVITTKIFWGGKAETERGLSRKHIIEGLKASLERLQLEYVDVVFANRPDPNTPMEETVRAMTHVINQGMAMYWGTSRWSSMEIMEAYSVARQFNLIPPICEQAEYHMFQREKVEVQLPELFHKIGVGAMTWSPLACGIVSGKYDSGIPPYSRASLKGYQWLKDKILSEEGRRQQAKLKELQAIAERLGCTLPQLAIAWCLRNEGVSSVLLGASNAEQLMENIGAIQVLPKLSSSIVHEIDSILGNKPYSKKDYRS

Turning to `Cc1nn(Cc2ccccc2)c2c1C(c1ccncc1)C(C#N)=C(N)O2` (stereo unspecified), the cell count in experiment [1] turned out to be 273. Moreover, the inhibition was -1.3% (inactive) in experiment [1], -58.9% (inactive) in experiment [3], 2.54% (inactive) in experiment [8] and 0.489% (inactive) in [9]. The inhibition of aggregation in experiment [2] is 17.9% (inactive). Also, the nuclei count in [2] was 62.3%; in experiment [3], 97.3%. In addition, in [4], the fluorescence slope was -0.381 (inactive). Also, the NADPH fluorescence slope in experiment [5] was -5.9e-05 (inactive). The slope in experiment [6] was 0.0052 (inactive). The outcome in experiment [7] was inactive.

As for `Cc1nc(C)n(C(C)CC(=O)O)n1` (stereo unspecified), the cell count in experiment [1] worked out at 635. For the same compound, the inhibition was 0.7% (inactive) in experiment [1], -147% (inactive) in experiment [3], 5.03% (inactive) in [8] and 7.13% (inactive) in [9]. Further, the inhibition of aggregation in experiment [2] is 53.1% (active). Also, the nuclei count is 90.8% in [2] and 115% in [3]. Also, the fluorescence slope in [4] is -0.386 (inactive). Also, the NADPH fluorescence slope in experiment [5] is -4.4e-05 (inactive). The slope in [6] is 0.00496 (inactive). Moreover, the result in [7] was inactive.

Take `Cc1cc(C)nc(SCc2ccc3nonc3c2)n1`: in experiment [1], the cell count stood at 634. Further, the inhibition is -4.3% (inactive) in [1], 12.3% (inactive) in experiment [3], 8.18% (inactive) in experiment [8] and 10.6% (inactive) in experiment [9]. Besides, the inhibition of aggregation in experiment [2] was -20.5% (inactive). The nuclei count in experiment [2] was 114%; in experiment [3], 97.4%. For the same compound, the fluorescence slope in experiment [4] was -0.282 (inactive). In addition, in [5], the NADPH fluorescence slope is -1.3e-05 (inactive). Moreover, the slope in experiment [6] is 0.00664 (inactive). In addition, the outcome in [7] is “inactive; toxic”.

For `CN/C=C1\C(=O)C(C)(C)Oc2ccc3ccc(=O)oc3c21`, in [1], the cell count is 544. Moreover, the inhibition is -12.4% (inactive) in [1], -38.4% (inactive) in experiment [3], 8.59% (inactive) in experiment [8] and 8.49% (inactive) in experiment [9]. Moreover, the inhibition of aggregation in experiment [2] is -24.8% (inactive). Moreover, the nuclei count in experiment [2] was found to be 101%; in experiment [3] it was 129%. Further, the fluorescence slope in experiment [4] was -0.384 (inactive). Moreover, the NADPH fluorescence slope in experiment [5] was -2.1e-05 (inactive). The slope in experiment [6] is 0.00506 (inactive). In experiment [7], the compound was classed as inactive.

For `Cc1ccc(S(=O)(=O)N2CCCN(S(=O)(=O)C3CCS(=O)(=O)C3)CC2)cc1` (stereo unspecified), the cell count in [1] amounted to 455. The inhibition in [1] was 2.4% (inactive); in [3], -102% (inactive); in experiment [8], 12.7% (inactive); in experiment [9] it was 14% (inactive). For the same compound, in experiment [2], the inhibition of aggregation is -22.7% (inactive). Also, the nuclei count in [2] worked out at 111%; in [3], 129%. Moreover, the fluorescence slope in [4] was -0.366 (inactive). In [5], the NADPH fluorescence slope was -4.2e-05 (inactive). The slope in experiment [6] was 0.00596 (inactive). Further, the compound was called inactive in experiment [7].

Take `Cc1sc2ncnc(Oc3ccc(-n4ccnc4)cc3)c2c1C`: in experiment [1], the cell count was determined as 377. Also, the inhibition in experiment [1] is -13.2% (inactive); in experiment [3], -56.2% (inactive); in experiment [8] it was -6.33% (inactive); in [9] it was -14.4% (inactive). Also, the inhibition of aggregation in experiment [2] is -1% (inactive). Further, the values for the nuclei count in experiment [2] and in experiment [3] were 109% and 140%, respectively. Besides, the fluorescence slope in [4] was -0.382 (inactive). Besides, the NADPH fluorescence slope in [5] is 7e-06 (inactive). For the same compound, the slope in experiment [6] was 0.00491 (inactive). For the same compound, the call in [7] was inactive.

`Cc1nn(C(=O)c2ccccc2)c2c1C(=O)CC(C)(C)C2`: in experiment [1], the cell count was found to be 380. For the same compound, the inhibition in [1] is 1.3% (inactive); in [3] it was -114% (inactive); in [8] it was 18.8% (inactive); in experiment [9], 17.1% (inactive). In addition, the inhibition of aggregation in [2] is -11.8% (inactive). Further, the nuclei count was 104% in [2] and 112% in experiment [3]. Also, the fluorescence slope in experiment [4] is -0.419 (inactive). Further, the NADPH fluorescence slope in experiment [5] was -1e-05 (inactive). The slope in experiment [6] is 0.00514 (inactive). Besides, the call in experiment [7] was inactive.

With `Cc1onc(-c2c(F)cccc2Cl)c1C(=O)Nc1nc2c(s1)CCCC2`, the cell count in experiment [1] came out at 250. The inhibition in [1] is 5.1% (inactive); in experiment [3], 38.1% (inactive); in experiment [8] it was -235% (inactive); in experiment [9] it was 99.1% (active). Besides, the inhibition of aggregation in [2] is 14.6% (inactive). The nuclei count in experiment [2] amounted to 101%; in [3] it was 77.9%. Besides, the fluorescence slope in experiment [4] was -0.467 (inactive). The NADPH fluorescence slope in [5] was -9.4e-06 (inactive). The slope in [6] is 0.00615 (inactive). In addition, in [7], the result was inactive.

In the case of `Cc1ccc(NC(=O)COC(=O)c2ccn(C)n2)cc1`, in [1], the cell count worked out at 521. Besides, the inhibition in experiment [1] is -2.1% (inactive); in experiment [3], -28.3% (inactive); in experiment [8], 17.1% (inactive); in [9] it was 22.3% (inactive). Also, in experiment [2], the inhibition of aggregation is -15.4% (inactive). The nuclei count in experiment [2] amounted to 89.1%; in [3] it was 109%. Further, in experiment [4], the fluorescence slope was -0.39 (inactive). The NADPH fluorescence slope in [5] is 1.1e-05 (inactive). In experiment [6], the slope was 0.0046 (inactive). In addition, the compound was classed as inactive in experiment [7].

Take `Cc1ccc(S(=O)(=O)NCC(c2cccnc2)N(C)C)cc1` (stereo unspecified): the cell count in experiment [1] was determined as 453. Besides, the inhibition in experiment [1] is -1.9% (inactive); in experiment [3] it was -33.6% (inactive); in [8] it was 7.09% (inactive); in experiment [9] it was 15.6% (inactive). In addition, the inhibition of aggregation in experiment [2] is 2.5% (inactive). Besides, the nuclei count in experiment [2] came to 106%; in [3] it was 127%. Besides, the fluorescence slope in [4] was -0.464 (inactive). Further, the NADPH fluorescence slope in experiment [5] was -9.5e-06 (inactive). Besides, the slope in experiment [6] is 0.00528 (inactive). Moreover, the outcome in experiment [7] was inactive.

Consider `O=C(CN1CCN(c2ccc(F)cc2)CC1)OCc1ccccc1`, for which the cell count in experiment [1] was 662. Besides, the inhibition in experiment [1] is 11.1% (inactive); in experiment [3], 5.8% (inactive); in [8], 6.81% (inactive); in [9], 6.58% (inactive). In [2], the inhibition of aggregation is -6.3% (inactive). For the same compound, the nuclei count in experiment [2] is 102%; in experiment [3] it was 118%. The fluorescence slope in [4] is -0.356 (inactive). In addition, the NADPH fluorescence slope in experiment [5] is -6.7e-05 (inactive). The slope in [6] is 0.00472 (inactive). Besides, in [7], the outcome was inactive.

As for `N#Cc1c(N)oc(-c2cccs2)c1-c1cccs1`, the cell count in experiment [1] is 508. Moreover, the inhibition in [1] was 2.6% (inactive); in experiment [3], -29.4% (inactive); in experiment [8] it was -45.9% (inactive); in experiment [9] it was 50.6% (active). In experiment [2], the inhibition of aggregation is -9.8% (inactive). For the same compound, the nuclei count in experiment [2] is 93.1%; in experiment [3], 120%. The fluorescence slope in [4] is -0.306 (inactive). The NADPH fluorescence slope in [5] is -3e-05 (inactive). Besides, in experiment [6], the slope was 0.00454 (inactive). Besides, the result in experiment [7] was inactive.

`CC(=O)Nc1ccc(Cc2ccncc2)cc1`: the cell count in [1] worked out at 528. The inhibition in experiment [1] was -7.4% (inactive); in [3] it was -40.3% (inactive); in experiment [8] it was 6.14% (inactive); in experiment [9], 4.37% (inactive). Further, the inhibition of aggregation in [2] is 14.9% (inactive). The nuclei count in [2] came to 93.3%; in experiment [3], 115%. The fluorescence slope in [4] was -0.39 (inactive). Also, the NADPH fluorescence slope in experiment [5] is -4.8e-05 (inactive). Further, the slope in experiment [6] is 0.00486 (inactive). Moreover, the result in [7] was inactive.

By inhibition is commonly meant the change of the read-out against control, counted positive when it falls.
